We go through 2 molecules from ChEMBL document CHEMBL1629550 (Antimicrob Agents Chemother, 2008).

The subject of series [1] is Listeria monocytogenes. Briefly: Antibacterial activity against Listeria monocytogenes EGD-e in BALB/c mouse central nervous system listeriosis model assessed as increase in mouse survival at 50 mg/kg, ip administered 36 hrs postinfection as single dose. The series is classed as functional. To be noted: route intraperitoneal. The gist of the method: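 Female BALB/c mice, 7–8 weeks old, were infected via the lateral tail vein with 1 × 10^5 EGD-e in 0.5 ml saline. At 36 h they received a single 50 mg·kg−1 i.p. dose in isotonic saline (0.1 ml), with n = 12. Controls got saline (n = 5). Death was checked twice daily from 36 h, and survivors were followed 2 months. Results were plotted as Kaplan-Meier estimates.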

Series [2] concerns Listeria monocytogenes. Briefly: Antibacterial activity against Listeria monocytogenes EGD-e in BALB/c mouse central nervous system listeriosis model assessed as log reduction in bacterial CFU per ml of blood at 50 mg/kg, ip administered 36 hrs postinfection as single dose measured within 1 hr. Conditions: route intraperitoneal. The series is classed as functional. An outline of the steps:
(§1)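 Female BALB/c mice (7–8 weeks) were infected i.v. with 1 × 10^5 EGD-e and given one i.p. dose of 50 mg·kg−1 at 36 h; saline was given to controls. Groups of three were sampled at 1, 6, 24 and 48 h. Blood and homogenized liver, spleen and brain were serially diluted 10-fold on BHI agar and counted after 24 h at 37°C. Results are mean ± SE log10 CFU/organ or per ml blood.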

Series [3] relates to Listeria monocytogenes. Briefly: Antibacterial activity against Listeria monocytogenes EGD-e in BALB/c mouse central nervous system listeriosis model assessed as reduction in bacterial count in spleen at 50 mg/kg, ip administered 36 hrs postinfection as single dose measured within 6 hr. The series is classed as functional, organism-based. More on the design: dose 50 mg/kg. An outline of the steps:
as §1

The test system of series [4] is Listeria monocytogenes. Briefly: Antibacterial activity against Listeria monocytogenes EGD-e in BALB/c mouse central nervous system listeriosis model assessed as increase in mouse survival at 50 mg/kg, ip administered 36 hrs postinfection every 12 hrs for 5 days. The series is classed as functional. Conditions: route intraperitoneal. The gist of the method:
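Female BALB/c mice, 7–8 weeks old, were infected i.v. via the tail vein with 1 × 10^5 EGD-e in 0.5 ml saline. From 36 h they received 50 mg·kg−1 i.p. in isotonic saline (0.1 ml) every 12 h for 5 days, with n = 20. Controls got saline (n = 5). Death was checked twice daily, and survivors were followed 2 months for relapse. Results were plotted as Kaplan-Meier estimates.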

Series [5] deals with Listeria monocytogenes. Briefly: Antibacterial activity against Listeria monocytogenes EGD-e in BALB/c mouse central nervous system listeriosis model assessed as reduction in bacterial count in liver at 50 mg/kg, ip administered 36 hrs postinfection as single dose measured within 6 hr. The series is classed as functional, organism-based. More on the design: dose 50 mg/kg. An outline of the steps:
as §1

Series [6] relates to Listeria monocytogenes. Briefly: Antibacterial activity against Listeria monocytogenes EGD-e in BALB/c mouse central nervous system listeriosis model assessed as mouse survival at 50 mg/kg, ip administered 36 hrs postinfection every 12 hrs for 5 days measured after 2 months. More on the design: dose 50 mg/kg. The series is classed as functional, organism-based. The gist of the method:
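BALB/c females were infected i.v. with 1 × 10^5 EGD-e. Starting 36 h after infection, they were dosed i.p. at 50 mg·kg−1 every 12 h for 5 days (n = 20); saline controls n = 5. Deaths were checked twice daily from 36 h post-infection. Survivors were followed for 2 months for relapse, and survival was analysed by Kaplan-Meier.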

Series [7] in a line: AUC (24 hrs) in plasma in Listeria monocytogenes EGD-e infected BALB/c mouse central nervous system listeriosis model at 50 mg/kg, ip administered 36 hrs postinfection as single dose. The series is classed as ADME, organism-based. More on the design: time < 24 hr, dose 50 mg/kg, route intraperitoneal. The gist of the method: (§2)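 Female BALB/c mice, 7–8 weeks old, were infected i.v. via the tail vein with 1 × 10^5 EGD-e. At 36 h they received one i.p. dose of 50 mg·kg−1 in isotonic saline. Groups of six were killed at 0–480 min. Blood-cleared brain homogenate and plasma were deproteinized with acetonitrile, with ciprofloxacin as internal standard, and analysed by reverse-phase HPLC with fluorescence detection (ex 290/em 550 nm). Cmax was read from the curves; AUC24 was calculated by the trapezoidal rule.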

The subject of series [8] is Listeria monocytogenes. Briefly: Antibacterial activity against Listeria monocytogenes EGD-e in BALB/c mouse central nervous system listeriosis model assessed as reduction in bacterial count in spleen at 50 mg/kg, ip administered 36 hrs postinfection as single dose measured within 1 hr. The series is classed as functional, organism-based. More on the design: dose 50 mg/kg. The gist of the method: as §1

The test system of series [9] is Listeria monocytogenes. Briefly: Antibacterial activity against Listeria monocytogenes EGD-e in BALB/c mouse central nervous system listeriosis model assessed as reduction in bacterial count in liver at 50 mg/kg, ip administered 36 hrs postinfection as single dose measured within 1 hr. The series is classed as functional, organism-based. More on the design: dose 50 mg/kg. The gist of the method:
as §1

A short description of series [10]: Cmax in plasma in Listeria monocytogenes EGD-e infected BALB/c mouse central nervous system listeriosis model at 50 mg/kg, ip administered 36 hrs postinfection as single dose. The series is classed as ADME, organism-based. More on the design: dose 50 mg/kg, route intraperitoneal. An outline of the steps:
as §2

Activity calls are given as the source filed them. The calls are words filed in the database; no cut-off is given here.

By AUC is commonly meant the area under the concentration-time curve, a measure of exposure. Low readings indicate low exposure, high ones high exposure. Usually Cmax stands for the peak of the concentration-time curve.

For `CC1(C)S[C@@H]2[C@H](NC(=O)[C@H](N)c3ccc(O)cc3)C(=O)N2[C@H]1C(=O)O` [AMOXICILLIN], the Time in the series with Listeria monocytogenes [1] stood at 12 h. Also, the FC in the series on Listeria monocytogenes [2] turned out to be 1. Besides, the outcome in the series with Listeria monocytogenes [3], in the series with Listeria monocytogenes [5] and in the series with Listeria monocytogenes [6] was Active. In addition, in the series on Listeria monocytogenes [4], the Activity is given as 75%.

`COc1c(N2C[C@@H]3CCCN[C@@H]3C2)c(F)cc2c(=O)c(C(=O)O)cn(C3CC3)c12` [MOXIFLOXACIN]: in [7], the AUC at 24 h was found to be 27100 ng·h/mL. The result in the series on Listeria monocytogenes [8], with Listeria monocytogenes [6] and in the series with Listeria monocytogenes [9] was Active. Further, in the series with Listeria monocytogenes [1], the Time was determined as 24 h. Besides, the Activity with Listeria monocytogenes [4] was 100%. In addition, the peak concentration (Cmax) in series [10] amounted to 17300 ng/mL.
